Where a chain is given by its changes, count along the chain named. “Also recorded” adds a separate entry of the source.
Columns and labels:
[1] = target: T1, HCV NS3h (Hepatitis C virus genotype 1b, UniProt Q9WMX2); test: FP-based binding assay, NS3h displacement from Cy5-dT15 DNA; parameters: species or system hepatitis C virus genotype 1b (con1); settings: for NS3h (% I): percent inhibition of NS3h binding to Cy5-dT15: 100 μM of each compound, 100 µM
T1 sequence (Q9WMX2 1190-1657 limits assumed): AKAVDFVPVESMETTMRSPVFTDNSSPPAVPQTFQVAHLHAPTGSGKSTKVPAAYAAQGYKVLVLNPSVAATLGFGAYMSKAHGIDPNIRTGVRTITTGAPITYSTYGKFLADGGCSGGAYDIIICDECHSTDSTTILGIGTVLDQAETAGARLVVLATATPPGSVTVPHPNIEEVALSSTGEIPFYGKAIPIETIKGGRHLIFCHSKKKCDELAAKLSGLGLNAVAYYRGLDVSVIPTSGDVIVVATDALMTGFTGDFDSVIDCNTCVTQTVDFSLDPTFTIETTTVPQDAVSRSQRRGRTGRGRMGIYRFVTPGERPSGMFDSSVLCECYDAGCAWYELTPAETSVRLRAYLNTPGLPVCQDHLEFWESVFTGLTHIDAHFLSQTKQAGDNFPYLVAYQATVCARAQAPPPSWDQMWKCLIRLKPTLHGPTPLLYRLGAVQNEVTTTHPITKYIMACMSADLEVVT
In short: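 Fluorescence polarization with Cy5-dT15 and NS3h: excitation 635 nm; parallel and perpendicular emission read at 667 nm; G-factor taken from probe-only wells. % inhibition normalized to DMSO-only (negative) and 200 nM dT20 or 100 μM primuline (positive) controls. Single-point tests at 100 μM. IC50 is the concentration displacing 50% of NS3h from DNA. Reversibility: 10 μM NS3h preincubated 1 h with test compound, then diluted 100–100 000-fold into Cy5-dT15 and compared with untreated controls.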

[2] = target: T2, NS3h_1b(con1) C279S (Hepatitis C virus genotype 1b, UniProt Q9WMX2, C1305S); test: DNA binding, ATP hydrolysis and DNA unwinding assays with C279S NS3h; assay type: biochemical, hepatitis C virus genotype 1b (con1); settings: DNA binding, ATP hydrolysis, DNA unwinding
T2 sequence (Q9WMX2 1190-1657 C1305S limits assumed): T1 sequence (Q9WMX2 1190-1657 limits assumed) with C116S

[3] = target: T1, HCV NS3h; test: FP-based binding assay, NS3h displacement from Cy5-rU15 RNA; parameters: species or system hepatitis C virus genotype 1b (con1); settings: IC50 RNA (Cy5-rU15–NS3h complex, RNA:NS3h binding), Figures 1C and 7B titration
In short: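 Con1 NS3h bound to 5′-Cy5-labelled rU15 RNA was titrated with test compound. Polarisation was read with excitation 635 nm and emission 667 nm, G-factor from probe-only wells. Values were normalised to DMSO and positive controls and fit to a concentration–response equation (n = 3). IC50 is the concentration reducing complex polarisation by 50%.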

[4] = target: T3, NS3 ATPase (Hepatitis C virus genotype 1b, UniProt Q9WMX2); test: ATPase assay; assay type: biochemical, hepatitis C virus genotype 1b (con1); settings: Figure 7B
T3 sequence (Q9WMX2 1190-1657 limits assumed): T1 sequence (Q9WMX2 1190-1657 limits assumed)

[5] = target: E. coli SSB (Escherichia coli, UniProt P0AGE0); test: FP-based binding assay with SSB in place of NS3h
In short: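 Fluorescence polarisation assay with E. coli SSB in place of NS3h, using Cy5-dT15 (or Cy5-rU15 for titrations). Screen compounds were pin-transferred to 100 μM final, 1% DMSO. Excitation 635 nm, emission 667 nm; G-factor from probe-only wells. Percent inhibition was normalised to DMSO and to unlabeled dT20 or 100 μM primuline controls.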

[6] = target: T4, NS3h_1b(con1) C289S (Hepatitis C virus genotype 1b, UniProt Q9WMX2, C1315S); test: DNA binding, ATP hydrolysis and DNA unwinding assays with C289S NS3h; assay type: biochemical, hepatitis C virus genotype 1b (con1); settings: DNA binding, ATP hydrolysis, DNA unwinding
T4 sequence (Q9WMX2 1190-1657 C1315S limits assumed): T1 sequence (Q9WMX2 1190-1657 limits assumed) with C126S

[7] = test system: HCV genotype 2a isolate (JFH1); settings: 20 μM of each compound; ref Gastaminza et al.[9]; cited from earlier work
[8] = target: T5, NS3h (Hepatitis C virus genotype 1b, UniProt Q9WMX2); test: ESI mass spectrometry of ebselen-treated NS3h; parameters: species or system hepatitis C virus genotype 1b (con1); settings: 100 μM ebselen, 1 h, RT
T5 sequence (Q9WMX2 1190-1657 limits assumed): T1 sequence (Q9WMX2 1190-1657 limits assumed)
In short: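 Con1 NS3h was incubated 1 h at RT with 100 μM test compound in 10 mM ammonium acetate pH 7.5, 1% DMSO. It was dialysed against 10 mM ammonium acetate (three changes) and diluted to 0.15 mg/mL in 50:50 acetonitrile/water, 0.2% formic acid. Nano-ESI Q-TOF, positive mode, 3 kV, 0.7 μL/min, 10 min acquisition, compared with untreated and DMSO-treated protein.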

[9] = target: T6, NS3h helicase (Hepatitis C virus genotype 1b, UniProt Q9WMX2); test: Molecular beacon-based helicase; assay type: biochemical, hepatitis C virus genotype 1b (con1); settings: IC50 Helicase (DNA unwinding), Figure 7B, no DTT
T6 sequence (Q9WMX2 1190-1657 limits assumed): T1 sequence (Q9WMX2 1190-1657 limits assumed)

[10] = target: NS3 protease (scNS3-NS4A) (Hepatitis C virus, UniProt Q9WMX2); test: Protease assay; assay type: biochemical; settings: even at the highest concentrations tested
In short: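 Full-length single-chain NS3-4A at 10 nM, in kit HCV protease buffer without DTT with 5% DMSO, cleaving a 5-carboxyfluorescein-labelled peptide substrate; fluorescence read at 520 nm. Test compound was run as a 7-point two-fold dilution series from 100 μM, in duplicate.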

E. coli SSB, sequence (P0AGE0 2-178 limits assumed): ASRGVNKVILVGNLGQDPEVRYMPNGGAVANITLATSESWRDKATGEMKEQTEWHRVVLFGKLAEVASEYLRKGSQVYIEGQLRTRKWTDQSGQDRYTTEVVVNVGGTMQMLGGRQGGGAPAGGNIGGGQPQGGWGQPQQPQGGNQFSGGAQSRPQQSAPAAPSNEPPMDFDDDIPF

For `O=c1c2ccccc2[se]n1-c1ccccc1` [Ebselen, 2-phenyl-1,2-benzisoselenazol-3(2H)-one], the “reversibility of NS3h inhibition” value ([1]; 10 μM NS3h treated with 10 μM ebselen for 1 h, then diluted to <0.1 μM ebselen) was “reversible”, the “NS3h (% I): percent inhibition of NS3h binding to Cy5-dT15” value [1] was 99% and the “NS3h (% I): percent inhibition of NS3h binding to Cy5-dT15” value ([1]; listed as ebselen) was “more than 50%”. The IC50 ([1]; IC50 DNA (Cy5-dT15–NS3h complex), Figure 1C titration, n = 3) was ~1 µM, the “reversibility of NS3h inhibition” value ([1]; NS3h incubated with 100 μM ebselen, then dialysis) was “irreversible” and the “sensitivity to ebselen inhibition compared with wild type” value [2] was “neither protein was more or less sensitive”. For the same molecule, the IC50 [3] was ~1 µM, the IC50 [4] was ~1 µM and the “effect on SSB binding to DNA or RNA” value ([5]; Cy5-dT15 or Cy5-rU15, Figure 1D titration) was “no effect; also recorded: did not inhibit”. For the same molecule, the inhibition at 100 µM ([5]; read-out: SSB (% I): percent inhibition of SSB binding to Cy5-dT15) was 3%, the “sensitivity to ebselen inhibition compared with wild type” value [6] was “neither protein was more or less sensitive” and the “HCV (% I): percent inhibition of HCV replication in cells” value [7] was 83%. For the same molecule, the “number of ebselens bound to NS3h (covalent adducts)” value [8] was 14, the IC50 [9] was ~1 µM and the “effect on NS3 protease activity (peptide cleavage by full-length NS3)” value [10] was “no effect”.
